Experimental data as given in ChEMBL document CHEMBL4364266, “Design, synthesis and biological evaluation of novel 2,3,4,9-tetrahydro-1H-pyrido[3,4-b]indole triazole derivatives as potent TRPV1 antagonists” (Eur J Med Chem, 2019).
Calls of active or inactive are those of the source.

Tests used:
[1] = target: T1, Transient receptor potential cation channel subfamily V member 1 (Homo sapiens, UniProt Q8NER1); experiment: Antagonist activity at low pH-induced human recombinant TRPV1 expressed in CHO-K1 cells co-expressing aequorin at 50 uM incubated for 2.5 mins in presence of ATP followed by hydrochloride addition at pH 5 by luminescence assay relative to control; assay type: cell-based
T1 sequence (Q8NER1 whole entry): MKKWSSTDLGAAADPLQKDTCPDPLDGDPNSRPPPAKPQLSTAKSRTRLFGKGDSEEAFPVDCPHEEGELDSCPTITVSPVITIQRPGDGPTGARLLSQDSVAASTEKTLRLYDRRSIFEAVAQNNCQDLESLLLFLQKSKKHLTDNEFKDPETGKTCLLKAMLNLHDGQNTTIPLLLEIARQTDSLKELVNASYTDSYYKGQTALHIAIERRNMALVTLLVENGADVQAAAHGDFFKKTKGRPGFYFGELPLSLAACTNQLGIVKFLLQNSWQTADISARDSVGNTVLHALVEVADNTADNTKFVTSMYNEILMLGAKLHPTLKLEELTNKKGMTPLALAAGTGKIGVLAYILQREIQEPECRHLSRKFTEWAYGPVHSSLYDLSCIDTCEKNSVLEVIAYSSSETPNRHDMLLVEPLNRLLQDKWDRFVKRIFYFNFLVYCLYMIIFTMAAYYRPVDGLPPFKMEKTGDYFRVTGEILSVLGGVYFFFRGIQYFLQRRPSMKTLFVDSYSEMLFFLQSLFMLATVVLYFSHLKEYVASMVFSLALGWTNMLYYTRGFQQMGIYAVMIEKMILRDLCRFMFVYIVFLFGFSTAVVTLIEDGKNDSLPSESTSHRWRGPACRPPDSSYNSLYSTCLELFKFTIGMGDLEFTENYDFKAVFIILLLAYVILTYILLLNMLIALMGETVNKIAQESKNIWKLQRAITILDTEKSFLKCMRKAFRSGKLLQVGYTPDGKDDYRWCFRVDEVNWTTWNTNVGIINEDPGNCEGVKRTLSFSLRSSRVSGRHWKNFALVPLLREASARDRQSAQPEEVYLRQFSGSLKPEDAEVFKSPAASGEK
Method in brief: (§1)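 Aequorin cells expressing recombinant human TRPV1 were loaded with coelenterazine for 4 h in the dark. Assay buffer was DMEM-F12 with 15 mM HEPES (pH 7.0) and 0.1% BSA. Cells were added to compound and incubated 2.5 min, then challenged with capsaicin or with HCl at pH 5.0, and luminescence was read at once. Digitonin (100 µM) and ATP (50 µM) served as reference blanks. Mean ± SEM of at least three experiments.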

Mus musculus [2] = experiment: Antinociceptive activity in KM mouse model of acetic acid induced pain assessed as suppression of writhes at 30 mg/kg, po administered as single dose pretreated for 30 mins followed by acetic acid challenge and measured for 15 mins; assay type: functional, organism-based
Method in brief: (§2)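 Male KM mice (18-22 g, n = 6 per group) received 30 mg/kg intragastrically as a suspension in 0.5% CMC-Na, 30 min before testing. Capsaicin test: 20 µL capsaicin injected s.c. into the dorsal right hind paw, with paw licking time summed over 5 min. Writhing test: 0.6% acetic acid given i.p. at 0.1 mL/10 g, with writhes counted for 15 min. Tail-flick test: 12 s cut-off.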

Mus musculus [3] = experiment: Effect on body temperature in KM mouse assessed as increase in rectal temperature at 30 mg/kg, po administered as single dose measured every 30 mins for 60 mins by electric probe thermometer; assay type: functional, organism-based
Method in brief: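 Male KM mice (n = 6) were dosed intragastrically with 30 mg/kg in 0.5% CMC-Na, or with vehicle. Body temperature was taken with an electric probe thermometer at 0, 30, 60, 90 and 120 min after dosing. Results given as temperature or as the change from 0 min, mean ± SEM, with Dunnett's test against vehicle.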

Mus musculus [4] = experiment: Antinociceptive activity in KM mouse model of thermal-induced nociception assessed as increase in latency to tail withdrawal at 30 mg/kg, po administered as single dose pretreated for 30 mins; assay type: functional, organism-based; method in brief: as §2
Mus musculus [5] = experiment: Antinociceptive activity in KM mouse model of acetic acid induced pain assessed as suppression of writhes at 1 to 10 mg/kg, po administered as single dose pretreated for 30 mins followed by acetic acid challenge and measured for 15 mins; assay type: functional, organism-based
Mus musculus [6] = experiment: Antinociceptive activity in KM mouse model of capsaicin-induced pain assessed as reduction in paw licking time at 1 to 10 mg/kg, po administered as single dose pretreated for 30 mins followed by capsaicin challenge and measured for 5 mins; assay type: functional, organism-based
[7] = target: T1, Transient receptor potential cation channel subfamily V member 1; experiment: Antagonist activity at capsaicin-induced human recombinant TRPV1 expressed in CHO-K1 cells co-expressing aequorin incubated for 2.5 mins in presence of ATP followed by capsaicin addition by luminescence assay; assay type: cell-based; method in brief: as §1
Mus musculus [8] = experiment: Antinociceptive activity in KM mouse model of thermal-induced nociception assessed as increase in latency to tail withdrawal at 1 to 10 mg/kg, po administered as single dose pretreated for 30 mins; assay type: functional, organism-based
Mus musculus [9] = experiment: Antinociceptive activity in KM mouse model of capsaicin-induced pain assessed as reduction in paw licking time at 30 mg/kg, po administered as single dose pretreated for 30 mins followed by capsaicin challenge and measured for 5 mins; assay type: functional, organism-based; method in brief: as §2

| SMILES | inhibition [1] [%] | IC50 [7] [nM] | other results |
| --- | --- | --- | --- |
| O=[N+]([O-])c1ccc(-n2cc(CN3CCc4c([nH]c5ccccc45)C3)nn2)cc1 | 86 | 121 | Activity (Mus musculus [2]): Active; Activity (Mus musculus [3]): Active; Activity (Mus musculus [4]): Active; Activity (Mus musculus [5]): inactive; Activity (Mus musculus [6]): inactive; Activity (Mus musculus [8]): inactive; Activity (Mus musculus [9]): Active |
| CC(C)(C)c1ccc(-n2cc(CN3CCc4ccccc43)nn2)cc1 | 32 | 22600 |  |
| Cc1cc(C)c(-n2cc(CN3CCc4c([nH]c5ccccc45)C3)nn2)c(C)c1 | 13 |  |  |
| CC(C)c1ccccc1-n1cc(CN2CCc3c([nH]c4ccccc34)C2)nn1 | 67 | 2530 |  |
| c1cc(-n2cc(CN3CCc4c([nH]c5ccccc45)C3)nn2)c2ccncc2c1 | 59 | 2160 |  |
| Fc1cccc(-n2cc(CN3CCc4ccccc43)nn2)c1 | 35 | 19400 |  |
| Clc1ccc(-n2cc(CN3CCc4c([nH]c5ccccc45)C3)nn2)cc1 | 73 | 495 |  |
| Brc1ccc(-n2cc(CN3CCc4c([nH]c5ccccc45)C3)nn2)cc1 | 78 | 788 |  |
| Clc1ccc(-n2cc(CN3CCc4c([nH]c5ccccc45)C3)nn2)cc1Cl | 73 | 341 |  |
| CC(C)(C)c1ccc(-n2cc(CN3CCc4c([nH]c5ccccc45)C3)nn2)cc1 | 61 | 1220 |  |
| FC(F)(F)c1ccccc1-n1cc(CN2CCc3ccccc32)nn1 | 55 | 4940 |  |
| O=[N+]([O-])c1cc(Cl)ccc1-n1cc(CN2CCc3c([nH]c4ccccc34)C2)nn1 | 67 | 394 |  |
| COc1ccc(-n2cc(CN3CCc4c([nH]c5ccccc45)C3)nn2)cc1OC | 74 | 1120 |  |
| CC(C)c1ccccc1-n1cc(CN2CCc3ccccc32)nn1 | 39 |  |  |
| Clc1cccc(-n2cc(CN3CCc4c([nH]c5ccccc45)C3)nn2)c1 | 71 | 416 |  |
| COc1ccc(-n2cc(CN3CCc4c([nH]c5ccccc45)C3)nn2)cc1 | 55 | 1200 |  |
| Cc1ccc(C)c(-n2cc(CN3CCc4c([nH]c5ccccc45)C3)nn2)c1 | 67 | 1540 |  |
| Cc1cc(C)nc(-n2cc(CN3CCc4c([nH]c5ccccc45)C3)nn2)c1 | 13 |  |  |
| CC(C)c1cccc(-n2cc(CN3CCc4c([nH]c5ccccc45)C3)nn2)c1 | 40 | 1670 |  |
| Clc1ccc(-n2cc(CN3CCc4cc(Cl)ccc43)nn2)cc1 | 34 |  |  |
